Consider 26 molecules from ChEMBL document CHEMBL1159062, “Towards the synthesis of bisubstrate inhibitors of protein farnesyltransferase: Synthesis and biological evaluation of new farnesylpyrophosphate analogues” (Bioorg Med Chem, 2010).

Assay [1] is described as follows: Inhibition of yeast recombinant FTase by fluorescent-based assay. The arrangement: species or system Saccharomyces cerevisiae.
Assay [2] deals with T1, Protein farnesyltransferase (Homo sapiens, UniProt P49354+P49356). Put plainly: Inhibition of human recombinant FTase by fluorescent-based assay. Type of assay: protein-complex assay.
For assay [3], the target named is T1, Protein farnesyltransferase. Kind of assay: Binding affinity to FPP site of human recombinant FTase by competitive Michaelis-Menten analysis. The class given is protein-complex assay. In a few lines:
(§1)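 Partially purified recombinant human FTase, fluorescent farnesylation of dansyl-GCVLS. Buffer: 5.8 mM DTT, 6 mM MgCl2, 12 µM ZnCl2, 0.18% octyl-glucopyranoside, 53 mM Tris/HCl pH 7.5. Kinetics: FPP varied with Dns-GCVLS fixed at 2.5 µM, or peptide varied with FPP fixed at 10 µM.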

The target is the same in assay [4]. Put plainly: Binding affinity to CaaX site of human recombinant FTase by non-competitive Michaelis-Menten analysis for enzyme-inhibitor complex. Type of assay: protein-complex assay. In a few lines:
as §1

Assay [5] has the same target. Kind of assay: Binding affinity to CaaX site of human recombinant FTase by non-competitive Michaelis-Menten analysis for enzyme-substrate-inhibitor complex. Type of assay: protein-complex assay. In a few lines: as §1
Assay [6] concerns Trypanosoma brucei brucei. Kind of assay: Antitrypanosomal activity against Trypanosoma brucei brucei 93 blood stream form at 10 uM after 72 hrs by alamar blue assay. Type of assay: functional. Particulars: for inhibition at 10 µM: Trypanosoma brucei, 93, 72 h. The method, boiled down: (§2)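 Strain 93 bloodstream forms cultured in HMI9 + 10% FCS, 37 °C, 5% CO2. Log-phase cells harvested at 3000g and seeded at 3 × 10^4 cells/mL. Inhibitors 0–100 µM, final DMSO 1%, 72 h. AlamarBlue (resazurin) added, read 4 h later at ex 530/em 590 nm. Inhibition relative to drug-free cells; triplicates, experiment repeated twice.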
(In general: Alamar Blue is a resazurin reagent that responds to reducing activity.)

Assay [7] relates to Trypanosoma brucei brucei. Put plainly: Antitrypanosomal activity against Trypanosoma brucei brucei WT2913 procyclic form at 10 uM after 72 hrs by alamar blue assay. Type of assay: functional. Particulars: for inhibition at 10 µM: WT2913, 72 h. The method, boiled down: (§3)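 Strain WT 2913 procyclic forms kept in semi-defined medium 79 + 10% heat-inactivated FCS at 27 °C. Log-phase cells spun at 3000g and seeded at 1 × 10^6 cells/mL. Exposed 72 h to 0–100 µM inhibitor in 1% final DMSO. Resazurin (AlamarBlue) fluorescence read after a further 4 h, ex 530/em 590 nm. Growth inhibition versus untreated; triplicates, done twice.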

Assay [8] relates to Plasmodium falciparum. Put plainly: Antiplasmodial activity against Plasmodium falciparum FcB1/Columbia assessed as [3H]hypoxanthine incorporation after 24 hrs by liquid scintillation spectrophotometer. The class given is functional, organism-based. In a few lines:
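FcB1/Colombia (chloroquine-resistant) grown on human erythrocytes in RPMI 1640 + 8% heat-inactivated human serum, 37 °C, 3% CO2/6% O2/91% N2. Twofold serial dilutions from 10 mM DMSO stocks; asynchronous cultures at 1% parasitemia, 1% final hematocrit, 24 h, then 0.5 µCi [3H]-hypoxanthine for 24 h more. Freeze-thaw, filter harvest, scintillation counting versus same-plate control. IC50 from concentration–response curve; mean ± SD of several independent experiments.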

Assay [9] concerns KB. Put plainly: Cytotoxicity against human KB cells at 10 uM after 72 hrs by MTS assay. The class given is functional. In a few lines:
(§4)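 KB cells seeded at 2000/well and exposed 72 h to compound in medium with 1% final DMSO; docetaxel as positive control. Viability by MTS, OD 490 nm. Cytotoxicity index = OD treated/OD control × 100, from triplicates across three experiments.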
A general note: Tetrazolium dyes change colour on reduction, which living cells bring about.

For assay [10], the system named is Trypanosoma brucei brucei. Kind of assay: Antitrypanosomal activity against Trypanosoma brucei brucei 93 blood stream form at 1 uM after 72 hrs by alamar blue assay. Type of assay: functional. The method, boiled down: as §2
In assay [11] the test system is Trypanosoma brucei brucei. Kind of assay: Antitrypanosomal activity against Trypanosoma brucei brucei WT2913 procyclic form at 1 uM after 72 hrs by alamar blue assay. The class given is functional, organism-based. In a few lines: as §3
The subject of assay [12] is KB. Put plainly: Cytotoxicity against human KB cells at 1 uM after 72 hrs by MTS assay. The class given is functional, cell-based. In a few lines:
as §4

Assay [13] has as its target T1, Protein farnesyltransferase. Kind of assay: Binding affinity to Dns-GCVLS peptide site of human recombinant FTase by competitive Michaelis-Menten analysis. The class given is protein-complex assay. In a few lines:
as §1

Active and inactive are the calls of the source. The rule behind the calls is not given here.

Broadly, the IC50 is the point on the concentration scale where inhibition reaches its midpoint. What is called Ki is a measure of affinity in units of concentration, obtained from inhibition or displacement. For orientation: inhibition means the percentage by which the read-out fell short of the control.

With `CC(C)=CCC/C(C)=C/CC/C(C)=C/COC(=O)CCC(=O)O`, the results for the IC50 in [1] (read-out: IC50) and in assay [2] (read-out: IC50) were 100 µM and 130 µM, respectively.
For the molecule `CC(C)=CCC/C(C)=C/CC/C(C)=C/C(c1nccn1C)C(CC(=O)O)C(=O)O` (stereo unspecified), the 50% inhibitory concentration (IC50) in [2] (read-out: IC50) stood at 12 µM.
Regarding `CCOC(=O)C(C/C=C(\C)CC/C=C(\C)CCC=C(C)C)(CCCc1ncc(CN[C@H](C(=O)N[C@@H](Cc2ccccc2)C(=O)N[C@@H](CCSC)C(=O)O)C(C)C)n1C)C(=O)O` (stereo partly specified), the Ki in assay [3] was 0.23 µM; in assay [4], 7.7 µM; in assay [5], 5.6 µM. The inhibition entry in [6], in [7] and in [9] was “inactive” in each case. Also, the figures for the IC50 in assay [8] and in assay [2] (read-out: IC50) were 31.4 µM and 0.24 µM, respectively.
Regarding `CC(C)=CCC/C(C)=C/CC/C(C)=C/C=C(C(=O)O)C(=O)O`, the IC50 result in assay [2] is “Not Active”.
On to `CSCC[C@H](NC(=O)[C@H](Cc1ccccc1)NC(=O)[C@@H](NCc1cnc(CCCC(CC(=O)O)C(=O)O)n1C)C(C)C)C(=O)O` (stereo partly specified), for which the half-inhibitory concentration (IC50) in assay [2] (read-out: IC50) amounted to 60 µM.
Turning to `CC(C)=CCC/C(C)=C/CC/C(C)=C/C/C=C/C(=O)O`, the IC50 in assay [1] (read-out: IC50) was determined as 40 µM; in assay [2] (read-out: IC50), 130 µM.
In the case of `CC(C)=CCC/C(C)=C/CC/C(C)=C/CC(CCCc1nccn1C)(C(=O)O)C(=O)O`, the IC50 in assay [2] (read-out: IC50) is 21 µM.
Regarding `CC(C)=CCC/C(C)=C/CC/C(C)=C/CCC(=O)CCC(=O)O`, the IC50 in assay [1] (read-out: IC50) is 80 µM; in assay [2] (read-out: IC50) it was over 200 µM.
Taken in the same sequence, the figures for `CCCCCCCCCCCCCC/C(C(=O)O)=C(\C)C(=O)O` [CHAETOMELLIC ACID A] were 0.34 µM and 0.175 µM.
In the case of `CCOC(=O)C(C/C=C/c1ncc(CN[C@H](C(=O)N[C@@H](Cc2ccccc2)C(=O)N[C@@H](CCSC)C(=O)OC)C(C)C)n1C)(C/C=C(\C)CC/C=C(\C)CCC=C(C)C)C(=O)OCC`, the inhibition at 10 µM in [6] worked out at 92%; in assay [7] it was 28%; in [9], 60%. Also, the Activity in [10] was 64%. The outcome in assay [11] and in [12] was inactive. Further, the IC50 in [8] was 1.1 µM; in assay [2] it was “Not Active”.
Take `CC(C)=CCC/C(C)=C/CC/C(C)=C/CCC(=O)NC(C(=O)O)C(=O)O`: the 50% inhibitory concentration (IC50) in assay [1] (read-out: IC50) turned out to be 200 µM; in [2] (read-out: IC50) it was 60 µM.
Turning to `CC(C)=CCC/C(C)=C/CC/C(C)=C/C=C/C(N)=O`, the IC50 entry in assay [1] and in [2] was “Not Active” in each case.
With `CC(C)=CCC/C(C)=C/CC/C(C)=C/C=C/C(=O)NC(C(=O)O)C(=O)O`, the IC50 in [2] (read-out: IC50) amounted to 10 µM.
Regarding `CC(C)=CCC/C(C)=C/CC/C(C)=C/CCC(=O)NO`, the IC50 entry in assay [1] was “Not Active”.
In the case of `CC(C)=CCC/C(C)=C/CC/C(C)=C/CCC(N)=O`, the IC50 result in assay [1] was “Not Active”; in [2] (read-out: IC50), over 200 µM.
With `CC(C)=CCC/C(C)=C/CC/C(C)=C/CCC(=O)CCCC(=O)O`, the IC50 in assay [1] (read-out: IC50) was found to be 15 µM; in assay [2] (read-out: IC50), 60 µM.
The like results for `CC(C)=CCC/C(C)=C/CC/C(C)=C/COC(C(=O)O)C(=O)O` were, in that order, 5 µM and 0.88 µM.
`CC(C)=CCC/C(C)=C/CC/C(C)=C/CCCC(=O)O`: the 50% inhibitory concentration (IC50) in assay [1] (read-out: IC50) is 42 µM; in assay [2] (read-out: IC50), 170 µM.
Taken in the same sequence, the figures for `CC(C)=CCC/C(C)=C/CC/C(C)=C/CCC(=O)NS(=O)(=O)c1ccccc1` were over 200 µM and over 200 µM.
`CC(C)=CCC/C(C)=C/CC/C(C)=C/CC(C(=O)O)C(=O)O`: the Ki in [3] is 0.26 µM. Besides, the outcome in assay [13] was inactive. Moreover, the IC50 in assay [1] (read-out: IC50) was 4 µM; in assay [2] (read-out: IC50), 0.9 µM.
As for `CC(C)=CCC/C(C)=C/CC/C(C)=C/COC(=O)CC(=O)O`, the results for the IC50 in [1] (read-out: IC50) and in assay [2] (read-out: IC50) were 80 µM and 160 µM, respectively.
On to `CCOC(=O)C(C/C=C(\C)CC/C=C(\C)CCC=C(C)C)(CCCc1ncc(CN[C@H](C(=O)N[C@@H](Cc2ccccc2)C(=O)N[C@@H](CCSC)C(=O)OC)C(C)C)n1C)C(=O)OCC`, for which the inhibition at 10 µM in assay [7] was determined as 54%; in [9], 44%. The outcome in assay [11] and in [12] was inactive. The IC50 in assay [8] was 1 µM; in [2], “Not Active”.
With `CC(C)=CCC/C(C)=C/CC/C(C)=C/CC(=O)CCCC(=O)O`, the IC50 in assay [1] (read-out: IC50) amounted to 35 µM; in [2] (read-out: IC50), 60 µM.
`CCOC(=O)C(C/C=C(\C)CC/C=C(\C)CCC=C(C)C)(CCCc1nccn1C)C(=O)OCC` displayed an inhibition at 10 µM in assay [6] of 89%. Moreover, the Activity in assay [10] is 24%. Moreover, the IC50 in assay [8] stood at 4 µM.
For the molecule `CC(C)=CCC/C(C)=C/CC/C(C)=C/CCC(=O)NS(=O)(=O)O`, the values for the IC50 in [1] (read-out: IC50) and in assay [2] (read-out: IC50) were over 200 µM and 85 µM, respectively.
In the case of `CCOC(=O)C(C/C=C/c1ncc(CN[C@H](C(=O)N[C@@H](Cc2ccccc2)C(=O)N[C@@H](CCSC)C(=O)O)C(C)C)n1C)(C/C=C(\C)CC/C=C(\C)CCC=C(C)C)C(=O)O` (stereo partly specified), the Ki was 0.5 µM in assay [3], 17 µM in [4] and 15 µM in assay [5]. For the same molecule, the inhibition result in assay [6], in assay [7] and in assay [9] was “inactive” each time. For the same molecule, the IC50 is 17.2 µM in [8] and 0.64 µM in assay [2] (read-out: IC50).
